{"data": "Experimental data pooled from the literature", "target": "Serine/threonine-protein kinase N1 (PKN1, Homo sapiens, UniProt Q16512)"}
{"Compound": "CN(C)c1ncc(F)c(-c2cnn3ncccc23)n1", "assay": "binding", "setting": "1 µM", "remaining binding [%]": 100}
{"Compound": "CN(C)c1ncnc(-c2ccc3nc(Nc4cc(CN5CCN(C(=O)CC(F)(F)F)CC5)ccn4)[nH]c3c2)c1Cl", "assay": "cell-free assay, competition with immobilised ligand", "setting": "1 µM", "remaining binding [%]": 100}
{"Compound": "COc1cnc(Nc2cccc(S(N)(=O)=O)c2)nc1N1CCN(c2ccccc2)CC1", "assay": "binding, competition with immobilised ligand", "setting": "1 µM", "remaining binding [%]": 82}
{"Compound": "C[C@@H](c1ccc(-n2cnc3c(N)ncnc32)cc1)N1CCc2nn(C)c(Cc3ccccc3)c2C1=O", "assay": "binding, competition with immobilised ligand", "setting": "0.1 µM", "remaining binding [%]": 98}
{"Compound": "CNC(=O)Nc1ccc2c(c1)[C@@]1(CC2)OC(=O)N(CC(=O)N(Cc2ccc(F)cc2)[C@@H](C)C(F)(F)F)C1=O", "assay": "cell-free assay, competition with immobilised ligand", "setting": "1 µM", "remaining binding [%]": 98}
{"Compound": "CNC(=O)[C@@H]1CC[C@@H](n2c(-c3ccc4cnccc4c3)nc3ccc(C(=O)NCc4cccc(C(N)=O)c4)cc32)C1", "assay": "binding, competition with immobilised ligand", "setting": "1 µM", "remaining binding [%]": 92}
{"Compound": "C[C@H](c1ccc(F)cc1)N(Cc1cccc(C(=O)O)c1)C(=O)c1cnc2ccccc2c1", "assay": "cell-free assay, competition with immobilised ligand", "setting": "1 µM", "remaining binding [%]": 100}
{"Compound": "CN(c1nccc(-c2cnn3ncccc23)n1)C1CC1", "assay": "binding", "setting": "1 µM", "remaining binding [%]": 100}
{"Compound": "c1cncc(-c2cccc(Nc3nccc(NC4CCCCC4)n3)c2)c1", "assay": "binding, competition with immobilised ligand", "setting": "10 µM", "remaining binding [%]": 64}
{"Compound": "Cc1nc(N2CC[C@@H](O)C2)ncc1-c1cc(C(F)(F)F)cc2[nH]ncc12", "assay": "binding, competition with immobilised ligand", "setting": "1 µM", "remaining binding [%]": 100}
{"Compound": "Nc1ncc2c(n1)-c1c([nH]c3ccc(C#CC4CC4)cc13)CCCC2", "assay": "binding, competition with immobilised ligand", "setting": "1 µM", "remaining binding [%]": 78}
{"Compound": "O=C(c1ccc(Nc2ncc(Cl)c(-c3ccc(Cl)s3)n2)cc1)N1CCC(N2CCCC2)CC1", "assay": "binding, competition with immobilised ligand", "setting": "1 µM", "remaining binding [%]": 25}
{"Compound": "COc1ccc2cc(OCC3(C(=O)O)CN(C(=O)c4ccc(F)cc4)C3)ccc2c1", "assay": "cell-free assay, competition with immobilised ligand", "setting": "1 µM", "remaining binding [%]": 100}
{"Compound": "FC(F)(F)Oc1cccc(-c2cnc3ccc(-c4ccncc4)nn23)c1", "assay": "cell-free assay, competition with immobilised ligand", "setting": "5 µM", "remaining binding [%]": 67}
{"Compound": "COc1ccnn2ncc(-c3ccnc(N(C)C)n3)c12", "assay": "binding", "setting": "1 µM", "remaining binding [%]": 74}
{"Compound": "O=C(Nc1c[nH]nc1C(=O)NC1CCNCC1)c1cc(F)cc(F)c1", "assay": "binding, competition with immobilised ligand", "setting": "1 µM", "remaining binding [%]": 100}
{"Compound": "CN(C)c1nccc(-c2cnn3ncccc23)n1", "assay": "binding", "setting": "1 µM", "remaining binding [%]": 98}
{"Compound": "Cc1cnc(Nc2ccc(C(=O)N3CCC(N4CCCC4)CC3)cc2)nc1-c1cc2ccccc2s1", "assay": "binding, competition with immobilised ligand", "setting": "1 µM", "remaining binding [%]": 1.2}
{"Compound": "N[C@@H]1CCN(c2nccc(-c3cnn4ncccc34)n2)C1", "assay": "binding", "setting": "1 µM", "remaining binding [%]": 93}
{"Compound": "O=C(NCCCN1CCOCC1)c1ccc(Nc2ncc(Cl)c(-c3ccc(Cl)s3)n2)cc1", "assay": "binding, competition with immobilised ligand", "setting": "1 µM", "remaining binding [%]": 39}
{"Compound": "O=C(NS(=O)(=O)c1ccc(NCC2CCOCC2)c([N+](=O)[O-])c1)c1ccc(N2CCN(Cc3ccc(C(F)(F)F)cc3-c3ccc(Cl)cc3)CC2)cc1Oc1cnc2[nH]ccc2c1", "assay": "cell-free assay, competition with immobilised ligand", "setting": "1 µM", "remaining binding [%]": 100}
{"Compound": "CN(CCCC(F)(F)F)c1nccc(-c2cnn3ncccc23)n1", "assay": "binding", "setting": "1 µM", "remaining binding [%]": 100}
